# Screening data from PubChem.
# TRPC6 act – activates the mouse TRPC6 cation channel; hit rate 0.13% among 310,000; B-score at 10 µM; Q61143; HEK293-TRPC6 membrane potential dye fluorescence; active compounds read high; AID 2550;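 active = B-score of the integrated fluorescence ratio above library mean plus 3 SD, and starting fluorescence ratio within library mean plus 5 SD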;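 also: higher score means more depolarization so channel activation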
# Target sequence (Q61143 whole entry, looked up): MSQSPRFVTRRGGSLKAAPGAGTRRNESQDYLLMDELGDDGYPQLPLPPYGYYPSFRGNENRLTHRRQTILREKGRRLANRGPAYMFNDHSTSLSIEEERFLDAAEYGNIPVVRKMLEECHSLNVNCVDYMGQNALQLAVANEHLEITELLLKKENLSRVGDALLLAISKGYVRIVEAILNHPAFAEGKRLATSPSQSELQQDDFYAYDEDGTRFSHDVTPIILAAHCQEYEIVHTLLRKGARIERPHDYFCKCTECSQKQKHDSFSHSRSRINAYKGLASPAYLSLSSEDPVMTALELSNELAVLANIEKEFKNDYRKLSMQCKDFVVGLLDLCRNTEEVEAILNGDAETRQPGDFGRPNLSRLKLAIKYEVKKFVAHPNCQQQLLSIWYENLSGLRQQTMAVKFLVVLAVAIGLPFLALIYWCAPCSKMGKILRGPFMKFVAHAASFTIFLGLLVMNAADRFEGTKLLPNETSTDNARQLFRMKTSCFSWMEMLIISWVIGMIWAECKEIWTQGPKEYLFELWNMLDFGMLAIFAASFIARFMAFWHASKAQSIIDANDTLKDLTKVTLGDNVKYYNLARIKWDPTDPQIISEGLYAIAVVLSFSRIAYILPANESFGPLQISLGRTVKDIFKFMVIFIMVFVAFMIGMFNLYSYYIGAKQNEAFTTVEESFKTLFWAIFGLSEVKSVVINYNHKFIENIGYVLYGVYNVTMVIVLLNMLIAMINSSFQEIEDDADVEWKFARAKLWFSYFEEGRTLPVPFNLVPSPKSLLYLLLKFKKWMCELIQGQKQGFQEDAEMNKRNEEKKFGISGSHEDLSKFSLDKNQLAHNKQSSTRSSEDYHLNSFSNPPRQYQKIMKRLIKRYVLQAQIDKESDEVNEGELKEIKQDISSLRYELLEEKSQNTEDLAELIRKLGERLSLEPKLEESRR
# TRPC6 inhibitor – mouse TRPC6 channel inhibition; HEK293-TRPC6, membrane potential dye, ACh-evoked depolarization; active compounds read low; B-score at 10 µM; hit rate 1.1% among 310,000;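 active = B-score under library mean minus 3 SD, initial fluorescence not abnormally high, positive integrated signal ratio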;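 also: B-score derived from integrated fluorescence ratio over the kinetic read; more negative B-score means stronger inhibition of depolarization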
# TRPC4 agonist – TRPC4 (mouse) channel activation. AID 2237. hit rate 0.49% among 310,000. HEK293 TRPC4beta/mu-opioid, Fluo4 calcium fluorescence; active compounds read high. B-score at 10 µM;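 active = B-score above 5 SD of library B-scores, and initial fluorescence ratio not above library mean plus 5 SD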;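 also: positive B-score marks a calcium rise read as TRPC4 activation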
#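 Assay system: HEK293 cells stably co-expressing mouse TRPC4beta and mu-opioid receptor / Timing: Fluo4 dye loading 45 min at room temperature, 110 s recording / Signal: Fluo4 calcium-sensitive dye fluorescence, kinetic, 1 Hz baseline / Read-out: integrated baseline-normalised fluorescence ratio, converted to per-well B score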
# TRPC4 potent – allosterically enhances the mouse TRPC4 cation channel; B-score at 10 µM; HEK293 TRPC4beta/mu-opioid, DAMGO EC20, Fluo-4 Ca2+ flux; active compounds read high; Q9QUQ5; hit rate 0.42% among 310,000;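 active = B-score of calcium response area above 5 SD of library B-scores, with initial fluorescence ratio within 5 SD of library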;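 also: B-score of integrated fluorescence ratio over time as area under calcium response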
# TRPC4 block – inhibitors of mouse TRPC4 channel. B-score at 10 µM. Q9QUQ5. HEK293 TRPC4beta/mu-opioid, DAMGO-evoked Fluo4 calcium flux; active compounds read low. hit rate 0.39% among 300,000. AID 2247;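 active = B-score over 3 SD under the library average, no early fluorescence shift, positive overall ratio signal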
#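 test system = HEK293 cells with stable TRPC4beta plus mu-opioid receptor expression | detection = Fluo4 Ca2+ flux fluorescence | read-out = integrated fluorescence ratio relative to baseline, converted to per-well B score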
# Active calls of the source: *; i = inactive; . = no result shown. This is a sample that favours compounds with a hit; in the whole collection about 2.3% have one here.
SMILES,TRPC6 act,TRPC6 inhibitor,TRPC4 agonist,TRPC4 potent,TRPC4 block
CCOC(=O)C1CCCN(C(=O)c2ccc3nc(-c4cccc(OC)c4)oc3c2)C1 (configuration not stated),i,i,i,i,i
CCCc1ccc(OCc2ccc(C(=O)N3CCSCC3)o2)cc1,i,i,i,20*,i
CCCn1c(N)c(C(=O)CSc2n[nH]c(-c3ccc(C)cc3)n2)c(=O)[nH]c1=O,i,i,i,123*,i
O=C(CC1C(=O)NCCN1Cc1cccc(Oc2ccccc2)c1)NCCc1ccccn1 (configuration not stated),i,i,115*,i,i
CCN(CC)S(=O)(=O)c1ccc(N2CCCC2)c(NC(=O)C2=COCCO2)c1,i,i,i,i,i
COCCCn1c(=O)c2sccc2n(Cc2ccc(C)cc2)c1=O,i,i,i,i,i
COCCN1CCN(c2c(C)c(C)nc3cc(-c4cccc(OC)c4)nn23)CC1,i,i,48*,i,i
CCn1c(N2CCN(C(=O)/C=C/c3ccccc3)CC2)nc2ccccc21,i,i,94*,i,i
CC(=O)OCCCN1C(=O)c2cccc3cc(Br)cc(c23)C1=O,i,i,i,i,-6*
CN1CCN(C2Cc3ccc(F)cc3Sc3cc(F)c(Cl)cc32)CC1 (configuration not stated),i,i,i,i,i
COc1ccccc1-n1cc(CN2CCCC(CO)(Cc3cccc(Cl)c3)C2)cn1 (configuration not stated),i,i,i,i,-5*
CCN1CCN(c2ccc(S(=O)(=O)N3CCCCC3)cc2NC(=O)c2sccc2C)CC1,i,i,i,i,i
O=C(COC(=O)COc1cccc(C(F)(F)F)c1)NC1CCCC1,i,i,i,i,i
Cc1ccccc1N(C(=O)c1snc(C(N)=O)c1N)C(C(=O)NC1CCCCC1)c1ccc(O)cc1 (configuration not stated),i,i,i,i,i
CC(=O)C1=C(c2ccccc2)NC(=S)NC1c1cc(Cl)c(OC(C)C)c(Cl)c1 (configuration not stated),i,i,i,12*,i
CCN(CCC(=O)Nc1cc(OC)cc(OC)c1)Cc1ccccc1,i,i,60*,i,i
O=C(O)/C=C/c1ccc(Cn2ccnc2)cc1,i,i,i,i,i
CCN1CCN(c2ccc(S(=O)(=O)N3CCOCC3)cc2NC(=O)C(C)Oc2cccc(Cl)c2)CC1 (configuration not stated),i,i,101*,i,i
CN(C)CCCN(C(=O)CCOc1ccccc1)c1nc2c(F)cccc2s1,i,-5.1*,i,i,i
N#Cc1cnn(Cc2ccc(Cl)cc2)c1N,i,i,i,i,.
C/C(=N\O)C(=O)OC1CC(C)CCC1C(C)C (configuration not stated),i,i,i,13*,i
CC1(C)CCC[C@]2(C)C(CS(=O)c3ccccc3)=C(C=O)CC[C@@H]12 (some centres not stated),i,i,i,i,i
COc1ccc(CCN2CC(C(=O)Nc3ccc(S(C)(=O)=O)cc3)CC2=O)cc1OC (configuration not stated),i,i,i,i,i
COc1ccc(-c2csc(N=C(N)N)n2)cc1,i,i,i,i,i
CCOc1ccc(C(=O)NCCc2ccc3c(c2)OCCO3)cc1,i,i,i,i,i
SMILES,TRPC6 act,TRPC6 inhibitor,TRPC4 agonist,TRPC4 potent,TRPC4 block
CCC(=O)c1ccc(N2CCN(C(=O)c3ccccc3Br)CC2)c(F)c1,i,i,i,28*,i
Cc1ccc(CNC(=O)CSc2nc(=O)n3ccccc3n2)cc1,i,i,i,i,-6*
Cc1cccc2c1Sc1ccccc1CC2=O,i,i,i,i,i
O=C(COC(=O)C12CC3CC(CC(C3)C1)C2)Nc1nccs1,i,i,i,i,i
CCNc1nc2c(c(=O)n(C)c(=O)n2C)n1CCCc1ccccc1,i,i,i,i,i
OCC1(CCc2ccccc2)CCN(Cc2cc(Cl)ccc2O)CC1,i,i,i,i,-7*
Cc1ccccc1NC(=S)NCCc1ccccn1,i,i,88*,i,i
CCN(CC)CC#CCC(O)(c1ccccc1)C1CCCCC1 (configuration not stated),i,i,i,i,i
CC1CCCCC1NC(=O)c1cc2ccccc2o1 (configuration not stated),i,i,i,30*,i
CC(=O)N(CCc1ccccc1)Cc1cc2ccc(C)c(C)c2[nH]c1=O,i,i,i,i,i
NCCCCCc1nnc(SCC(=O)Nc2cccc(Cl)c2)o1,i,i,i,i,i
CCOC(=O)C1CCCN(C2CCN(Cc3nc(Cc4ccccc4)no3)CC2)C1 (configuration not stated),i,i,i,11*,i
N#Cc1c(Oc2ccc3ccccc3c2)sc(C(=O)c2ccccc2)c1N,i,i,i,12*,i
O=C(NCCc1ccccn1)C(F)(F)C(F)(F)C(F)(F)C(F)(F)C(F)(F)C(F)(F)C(F)(F)C(F)F,i,i,165*,i,i
Cc1cc(Br)ccc1OCCN1CCCC1,i,i,i,15*,i
CN1CCN(c2nc3c(c(=O)n(C)c(=O)n3C)n2CC(=O)C23CC4CC(CC(C4)C2)C3)CC1,i,i,i,i,-6*
COc1cccc(OCCOCCNCCO)c1,i,i,89*,i,i
O=C(Cc1ccc(S(=O)(=O)N2CCOCC2)s1)N1CCN(S(=O)(=O)c2cccc([N+](=O)[O-])c2)CC1,i,i,i,i,i
N=c1n(Cc2ccc(Cl)cc2)c2ccccc2n1CC(O)COc1ccccc1 (configuration not stated),i,i,86*,i,i
Cc1nc(Nc2ccccc2)sc1C(=O)c1ccc(F)cc1,i,i,i,11*,i
COc1cc(/C=C2/C(=O)ON=C2c2ccccc2)ccc1O,i,i,i,i,i
Cc1ccc(NC(=O)CN(C)C(=O)CNC(=O)c2sc3ccccc3c2Cl)cc1,i,i,i,149*,i
CCOC(=O)n1c(=O)[nH]c2ccc(Br)cc21,i,i,i,i,i
CC(NC(=O)c1ccccc1NC(=O)CN1CCc2ccccc2C1)c1ccccc1 (configuration not stated),i,i,i,15*,i
